Laboratory results from ChEMBL document CHEMBL1125563, “Selective, centrally acting serotonin 5-HT2 antagonists. 1. 2- and 6-substituted 1-phenyl-3-(4-piperidinyl)-1H-indoles” (J Med Chem, 1992).

Columns and labels:
Rattus norvegicus [1] = experiment: Compound was evaluated for the inhibition of quipazine-induced head twitches after 2 h (administered subcutaneously); format: functional; details: sc
Rattus norvegicus [2] = experiment: Compound was evaluated for the inhibition of quipazine-induced head twitches after 24 hr (administered subcutaneously); format: functional; details: sc
[3] = target: Serotonin 2 (5-HT2) receptor (Rattus norvegicus, UniProt P30994+P08909+P14842); experiment: Displacement of [3H]ketanserin from 5-hydroxytryptamine 2 receptor from rat cortical membranes.; format: cell membranes, Membrane
Outline: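 [3H]ketanserin displacement from rat cortical membranes (5-HT2). Five concentrations across three decades in triplicate, two full curves; IC50 estimated on a log-concentration scale, given as logarithmic mean of at least two determinations.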

[4] = target: T1, Adrenergic receptor alpha-1 (Rattus norvegicus, UniProt P15823+P23944+P43140); experiment: Displacement of [3H]prazosin from Alpha-1 adrenergic receptor of whole rat brain membranes; format: cell membranes, Membrane
T1 sequence (P15823 whole entry): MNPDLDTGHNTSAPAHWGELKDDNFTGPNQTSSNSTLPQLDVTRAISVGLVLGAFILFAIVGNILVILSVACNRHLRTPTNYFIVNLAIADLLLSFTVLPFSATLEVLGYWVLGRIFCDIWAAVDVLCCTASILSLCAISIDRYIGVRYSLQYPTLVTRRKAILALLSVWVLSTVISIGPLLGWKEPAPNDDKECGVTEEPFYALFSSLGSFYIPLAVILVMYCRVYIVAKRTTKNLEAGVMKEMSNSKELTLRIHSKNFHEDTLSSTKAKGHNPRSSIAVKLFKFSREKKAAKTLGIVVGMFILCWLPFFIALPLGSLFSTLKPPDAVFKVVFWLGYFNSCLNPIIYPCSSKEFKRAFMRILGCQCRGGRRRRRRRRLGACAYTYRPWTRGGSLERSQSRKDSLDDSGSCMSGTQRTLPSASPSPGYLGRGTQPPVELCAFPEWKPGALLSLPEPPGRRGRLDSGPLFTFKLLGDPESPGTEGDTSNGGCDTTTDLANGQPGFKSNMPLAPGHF
T1 sequence (P23944 whole entry): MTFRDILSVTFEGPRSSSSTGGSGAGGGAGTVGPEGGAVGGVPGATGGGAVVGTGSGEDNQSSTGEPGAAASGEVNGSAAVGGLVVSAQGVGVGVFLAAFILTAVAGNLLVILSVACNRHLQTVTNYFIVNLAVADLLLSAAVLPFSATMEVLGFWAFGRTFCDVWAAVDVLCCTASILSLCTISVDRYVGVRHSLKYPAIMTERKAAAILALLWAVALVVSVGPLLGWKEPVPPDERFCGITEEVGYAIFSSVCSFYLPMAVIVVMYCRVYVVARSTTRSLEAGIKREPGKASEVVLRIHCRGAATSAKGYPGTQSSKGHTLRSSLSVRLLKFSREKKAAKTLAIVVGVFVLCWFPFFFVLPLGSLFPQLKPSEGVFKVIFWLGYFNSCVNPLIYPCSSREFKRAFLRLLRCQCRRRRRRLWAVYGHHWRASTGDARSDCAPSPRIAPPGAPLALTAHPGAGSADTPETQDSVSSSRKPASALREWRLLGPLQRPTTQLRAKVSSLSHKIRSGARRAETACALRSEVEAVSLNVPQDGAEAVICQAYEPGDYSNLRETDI
T1 sequence (P43140 whole entry): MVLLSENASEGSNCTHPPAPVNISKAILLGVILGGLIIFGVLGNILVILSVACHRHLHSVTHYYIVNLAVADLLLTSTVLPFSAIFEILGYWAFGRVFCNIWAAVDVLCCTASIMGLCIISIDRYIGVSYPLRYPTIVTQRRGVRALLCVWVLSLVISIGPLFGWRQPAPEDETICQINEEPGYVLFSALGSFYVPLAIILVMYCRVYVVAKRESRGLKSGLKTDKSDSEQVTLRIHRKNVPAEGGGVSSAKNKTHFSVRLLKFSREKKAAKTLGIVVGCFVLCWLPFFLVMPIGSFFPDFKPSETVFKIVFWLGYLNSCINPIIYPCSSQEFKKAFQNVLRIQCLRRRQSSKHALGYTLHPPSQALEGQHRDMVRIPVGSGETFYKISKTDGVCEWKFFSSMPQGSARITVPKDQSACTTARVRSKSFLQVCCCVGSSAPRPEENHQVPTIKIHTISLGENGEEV
Outline: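 α1 adrenoceptor binding measured as displacement of [3H]prazosin from whole rat brain membranes. Five test-drug concentrations spanning three decades in triplicate, two full curves; IC50 from log concentration-effect curves, logarithmic mean of at least two determinations.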

D(2) dopamine receptor = D(2) dopamine receptor (Rattus norvegicus, UniProt P61169); experiment: Displacement of [3H]-spiperone from Dopamine receptor D2 from rat striatal membranes; format: cell membranes, Membrane
Outline: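 [3H]spiperone displacement from rat striatal membranes (D2). Five test-drug concentrations over three decades, in triplicate, two full curves; IC50 from log concentration-effect curves, reported as logarithmic mean of at least two determinations.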

Rattus norvegicus [5] = experiment: Compound was evaluated for the inhibition of quipazine-induced head twitches after 2 h (administered subcutaneously); 0.11-0.29; format: functional; details: sc
Rattus norvegicus [6] = experiment: Compound was evaluated for the inhibition of pergolide-induced reactions after 2 hr (administered subcutaneously); format: functional; details: sc
Outline: (§1)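 Male Wistar rats with unilateral 6-OHDA lesions; test drug sc 2 h before pergolide (0.05 µmol/kg sc) to induce contralateral circling. Effect of each dose expressed as percent of mean of control sessions 1 week before and 1 week after, per rat; at least four rats per dose; ED50 by log-probit analysis.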

Rattus norvegicus [7] = experiment: Compound was evaluated for the inhibition of quipazine-induced head twitches after 24 h (administered subcutaneously); 0.0042-0.061; details: sc
Mus musculus [8] = organism: Mus musculus; experiment: Compound was evaluated for the inhibition of isolation-induced aggression at a threshold of 180 seconds; format: functional
Outline: (§2)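 Isolated male NMRI mice (3 weeks) trained to attack a nonaggressive intruder of the same strain; only mice with attack latency <25 s included. Pretested just before dosing and 2 h after sc test substance; observation maximum 180 s; at least eight mice per dose.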

Rattus norvegicus [9] = experiment: Compound was evaluated for the inhibition of quipazine-induced head twitches after 24 hr (administered perorally); 0.014-0.074; format: functional; details: po
Mus musculus [10] = organism: Mus musculus; experiment: Compound was evaluated for the inhibition of isolation-induced aggression at a threshold of, 90 seconds; format: functional; outline: as §2
Rattus norvegicus [11] = experiment: Compound was evaluated for the inhibition of quipazine-induced head twitches after 24 h (administered perorally); 0.056-0.22; format: functional; details: po
Rattus norvegicus [12] = experiment: Compound was evaluated for the inhibition of quipazine-induced head twitches after 2 hr (administered subcutaneously); 0.018-0.096; format: functional; details: sc
Mus musculus [13] = organism: Mus musculus; experiment: Compound was evaluated for the inhibition of isolation-induced aggression at a threshold of,90 seconds; format: functional; outline: as §2
Rattus norvegicus [14] = experiment: Compound was evaluated for the inhibition of quipazine-induced head twitches after 24 hr (administered subcutaneously); 0.010-0.12; format: functional; details: sc
Rattus norvegicus [15] = experiment: Compound was evaluated for the inhibition of quipazine-induced head twitches after 2 hr (administered subcutaneously); 0.010-0.24; format: functional; details: sc
Rattus norvegicus [16] = experiment: Compound was evaluated for the inhibition of quipazine-induced head twitches after 24 hr (administered subcutaneously); 0.0027-0.031; format: functional; details: sc
Rattus norvegicus [17] = experiment: Compound was evaluated for the inhibition of quipazine-induced head twitches after 24 hr (administered perorally); 0.010-0.048; format: functional; details: po
Mus musculus [18] = organism: Mus musculus; experiment: Compound was evaluated for the inhibition of isolation-induced aggression at a threshold of, 90 seconds; 3.7-9.4; format: functional; outline: as §2
Rattus norvegicus [19] = experiment: Compound was evaluated for the inhibition of quipazine-induced head twitches after 24 hr (administered perorally); 0.020-0.078; format: functional; details: po
Rattus norvegicus [20] = experiment: Compound was evaluated for the inhibition of quipazine-induced head twitches after 2 hr (administered subcutaneously); 0.022-0.056; format: functional; details: sc
Mus musculus [21] = organism: Mus musculus; experiment: Compound was evaluated for the inhibition of isolation-induced aggression at a threshold of 180 seconds; 4.4-13; format: functional; outline: as §2
Rattus norvegicus [22] = experiment: Compound was evaluated for the inhibition of pergolide-induced reactions after 2 hr (administered subcutaneously); 1.5-8.9; format: functional; details: sc; outline: as §1
Rattus norvegicus [23] = experiment: Compound was evaluated for the inhibition of quipazine-induced head twitches after 24 hr (administered subcutaneously); 0.014-0.066; format: functional; details: sc

Chain of D(2) dopamine receptor (P61169 whole entry): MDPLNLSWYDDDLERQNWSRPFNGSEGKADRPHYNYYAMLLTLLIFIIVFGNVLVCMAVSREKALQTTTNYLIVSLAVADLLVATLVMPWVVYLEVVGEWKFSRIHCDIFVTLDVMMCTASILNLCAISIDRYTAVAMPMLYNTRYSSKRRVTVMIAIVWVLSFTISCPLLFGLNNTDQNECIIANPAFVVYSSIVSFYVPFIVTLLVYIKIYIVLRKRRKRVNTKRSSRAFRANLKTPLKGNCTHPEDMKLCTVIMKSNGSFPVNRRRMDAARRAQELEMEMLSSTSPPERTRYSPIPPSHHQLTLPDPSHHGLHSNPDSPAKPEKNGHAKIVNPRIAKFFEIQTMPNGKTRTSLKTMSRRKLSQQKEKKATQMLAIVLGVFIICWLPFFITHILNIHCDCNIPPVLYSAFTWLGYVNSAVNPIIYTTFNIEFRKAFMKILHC

Row | SMILES | IC50 [3] [nM] | IC50 [4] [nM] | IC50 (D(2) dopamine receptor) [nM] | also measured
1 | CC(C)c1ccc2c(C3CCN(CCN4CCN(C(C)C)C4=O)CC3)cn(-c3ccc(F)cc3)c2c1 | 16 | 730 |  | ED50 (Rattus norvegicus [1]): > 0.54 µmol/kg; ED50 (Rattus norvegicus [2]): > 4.3 µmol/kg
2 | CC(C)c1ccc2c(C3CCN(CCN4CCNC4=O)CC3)cn(-c3ccc(F)cc3)c2c1 | 18 | 250 | 2600 | 
3 | Cc1ccc2c(C3CCN(CCN4CCNC4=O)CC3)cn(-c3ccc(F)cc3)c2c1 | 0.82 | 24 |  | 
4 | Cc1ccc2c(C3CCN(CCN4CCN(C(C)C)C4=O)CC3)cn(-c3ccc(Cl)cc3)c2c1 | 6 | 450 |  | 
5 | CC(C)N1CCN(CCN2CCC(c3cn(-c4ccc(F)cc4)c4cc(C(F)(F)F)ccc34)CC2)C1=O | 2.9 | 91 |  | 
6 | CC(C)NC(=O)N(C)CCN1CCC(c2cn(-c3ccc(F)cc3)c3cc(Cl)ccc23)CC1 | 2.2 | 26 | 74 | ED50 (Rattus norvegicus [5]): 0.18 µmol/kg; ED50 (Rattus norvegicus [6]): > 21 µmol/kg; ED50 (Rattus norvegicus [7]): 0.016 µmol/kg; ED50 (Mus musculus [8]): > 21 µmol/kg; ED50 (Rattus norvegicus [9]): 0.032 µmol/kg; ED50 (Mus musculus [10]): > 21 µmol/kg
7 | Cc1ccc2c(C3CCN(CCN4CCN(C(C)C)C4=O)CC3)cn(-c3ccc(F)cc3)c2c1 | 1.6 | 85 |  | ED50 (Rattus norvegicus [11]): 0.11 µmol/kg; ED50 (Rattus norvegicus [6]): > 18 µmol/kg; ED50 (Rattus norvegicus [12]): 0.042 µmol/kg; ED50 (Mus musculus [13]): 13 µmol/kg; ED50 (Mus musculus [8]): 7.3 µmol/kg; ED50 (Rattus norvegicus [14]): 0.036 µmol/kg
8 | CNC(=O)N(C)CCN1CCC(c2cn(-c3ccc(F)cc3)c3cc(Cl)ccc23)CC1 | 1.6 | 16 | 82 | ED50 (Rattus norvegicus [6]): > 23 µmol/kg; ED50 (Mus musculus [8]): > 23 µmol/kg; ED50 (Rattus norvegicus [15]): 0.049 µmol/kg; ED50 (Mus musculus [10]): > 23 µmol/kg; ED50 (Rattus norvegicus [16]): 0.0092 µmol/kg; ED50 (Rattus norvegicus [17]): 0.022 µmol/kg
9 | Cc1ccc2c(C3CCN(CCNC(=O)NC(C)C)CC3)cn(-c3ccc(F)cc3)c2c1 | 1.8 | 76 |  | 
10 | Cc1ccc2c(C3CCN(CCN4CCN(C(C)C)C4=O)CC3)c[nH]c2c1 | 60 | 27 | 590 | ED50 (Rattus norvegicus [1]): > 0.84 µmol/kg
11 | CC(C)N1CCN(CCN2CCC(c3cn(-c4ccccc4F)c4cc(Cl)ccc34)CC2)C1=O | 3.7 | 120 |  | 
12 | CC(C)N1CCN(CCN2CCC(c3cn(-c4ccccc4)c4cc(Cl)ccc34)CC2)C1=O | 4.5 | 39 | 290 | 
13 | O=C1NCCN1CCN1CCC(c2cn(-c3ccc(F)cc3)c3cc(C(F)(F)F)ccc23)CC1 | 1.7 | 33 | 260 | 
14 | Cc1ccc2c(C3CCN(CCNC(=O)N(C)C)CC3)cn(-c3ccc(F)cc3)c2c1 | 2.6 | 22 | 38 | 
15 | Cc1ccc2c(C3CCN(CCN4CCN(C(C)C)C4=O)CC3)cn(-c3cccc(C(F)(F)F)c3)c2c1 | 150 |  |  | 
16 | CC(C)N1CCN(CCN2CCC(c3c[nH]c4cc(Cl)ccc34)CC2)C1=O | 66 | 34 | 200 | 
17 | Cc1ccc2c(C3CCN(CCN4CCN(C(C)C)C4=O)CC3)cn(-c3ccccc3F)c2c1 | 2.5 | 370 |  | 
18 | Cc1ccc2c(C3CCN(CCN4CCN(C(C)C)C4=O)CC3)cn(-c3cccc(F)c3)c2c1 | 11 | 670 |  | 
19 | CC(C)N1CCN(CCN2CCC(c3cn(-c4ccc(F)cc4)c4cc(F)ccc34)CC2)C1=O | 1.3 | 13 | 28 | 
20 | CN(C)C(=O)NCCN1CCC(c2cn(-c3ccc(F)cc3)c3cc(Cl)ccc23)CC1 | 1.3 | 29 | 27 | 
21 | Cc1c(C2=CCN(CCN3CCNC3=O)CC2)c2ccccc2n1-c1ccc(F)cc1 | 1.1 | 23 | 160 | 
22 | O=C1NCCN1CCN1CCC(c2cn(-c3ccc(F)cc3)c3cc(Cl)ccc23)CC1 | 1.4 | 9.6 | 56 | 
23 | O=C1NCCN1CCN1CCC(c2cn(-c3ccc(F)cc3)c3ccc(Cl)cc23)CC1 [SERTINDOLE] |  | 3.4 |  | ED50 (Mus musculus [18]): 5.9 µmol/kg; ED50 (Rattus norvegicus [19]): 0.039 µmol/kg; ED50 (Rattus norvegicus [20]): 0.035 µmol/kg; ED50 (Mus musculus [21]): 7.5 µmol/kg; ED50 (Rattus norvegicus [22]): 3.7 µmol/kg; ED50 (Rattus norvegicus [23]): 0.03 µmol/kg
